ChEMBL document CHEMBL1124266, “Stereoelectronic factors influencing the biological activity and DNA interaction of synthetic antitumor agents modeled on CC-1065” (J Med Chem, 1988)
pIC50: −log10 of the molar value. Active and inactive are the calls of the source. The rule behind the calls is not given here.

Legend:
Nucleic Acid = experiment: Induced circular dichroism (ICD), expressed as molar ellipticity, in the presence of calf-thymus DNA; format: functional; details: Bos taurus
In short: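 Drug stock (1–4 mg/mL in DMA, DMF or DMSO) injected into calf-thymus DNA (11 × 10⁻⁵ M) in 0.01 M phosphate buffer pH 7.2. Final drug 0.85 × 10⁻⁵ M, base-to-drug ratio 13. Stood 24 h at room temperature before CD spectrum. Value is molar ellipticity at long-wavelength maximum, ca. 350 nm.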

L1210 = experiment: In vitro concentration required to inhibit 50% growth of murine L1210 leukemia cells; format: functional; details: Mus musculus, read-out: ID50 (the source's name)
In short: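 Mouse L1210 leukemia cells in RPMI 1634 with 5% fetal calf serum, 0.075% sodium bicarbonate, penicillin 0.1 mg/mL and streptomycin 50 μg/mL. Drug aliquots added to tubes, then cells at approximately 5 × 10³ cells/mL. Incubation 37 °C for 3 days; cell number by Coulter counter. ID₅₀ = nM concentration giving 50% growth inhibition.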

P388 [1] = experiment: In vivo % increase in life span of treated animals (OD) over that of control mice bearing tumor, determined against P388 leukemia cells; NA=no activity(<20% ILS); format: functional, organism-based; details: Mus musculus
In short: (§1)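 P388 leukemia kept by serial passage in female DBA/2 mice. Male BDF1 mice were given 10^6 cells ip on day 0. Drug was given ip on days 1, 5 and 9 in 2% DMA/10% Emulphor 620-P/water, with six mice per group. Optimum dose was in mg/kg per day. %ILS came from the median day of death versus untreated tumor-bearing controls. Mice alive at 30 days were counted as cured.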

P388 [2] = experiment: In vivo optimum dose given on days 1, 5, and 9 to mice implanted intraperitoneally with P388 leukemia cells; format: functional, Mus musculus
In short: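 P388 cells (10⁶/mouse) implanted ip into male BDF1 mice on day 0. Dosing ip on days 1, 5 and 9 in 2% DMA/10% Emulphor 620-P/water vehicle. Six mice per group. Optimum dose given in mg/kg per day, judged by increase in median life span.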

[3] = Lipophilic/hydrophilic partitioning (RP-TLC); format: ADME; details: 2:1 DMF-saline
In short: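 Reverse-phase TLC developed in 2:1 DMF–saline (0.9% NaCl). Plates scanned at 350 nm. R_f values averaged from two to four determinations.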

[4] = Pseudo-first order rate constant at pH 3 followed spectrophotometrically; format: ADME
In short: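 Acid-catalyzed cyclopropyl ring opening in methanolic buffer at pH 3, tracked by loss of the 344–370 nm absorption band. Residual long-wavelength absorbance at 2 weeks subtracted. Rate from ln(A/A₀) vs time, linear for at least 2 half-lives. Drug 20–120 µM.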

P388 [5] = experiment: In vivo % increase in life span of treated animals (OD) over that of control mice bearing tumor, determined against P388 leukemia cells; format: functional, Mus musculus
In short: (§2)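 Male BDF1 mice inoculated ip with 10⁶ P388 cells (tumor passaged in DBA/2 females) on day 0. Drug ip on days 1, 5, 9 in 2% DMA, 10% Emulphor 620-P, water. Six mice per group. %ILS = (median death day treated / median death day untreated control − 1) × 100, at optimum dose. 30-day survivors counted as cured.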

Mus musculus [6] = experiment: In vivo % increase in life span of treated animals (OD) over that of control mice bearing P388 leukemia; format: functional; in short: as §2
Mus musculus [7] = experiment: In vivo optimum dose (OD), given on days 1, 5, and 9 to mice bearing P388 leukemia; format: functional; in short: as §1
[8] = Pseudo-first order rate constant at pH 3 followed spectrophotometrically; Stable; format: ADME

k [8] | Compound | ICD (Nucleic Acid) | pIC50 (L1210) | ILS (P388 [1]) | OD (P388 [2]) | Rf [3] | k [4] | ILS (P388 [5]) | ILS (Mus musculus [6]) | OD (Mus musculus [7])
 | CC1=C(C(=O)N2CC3CC34C2=CC(=O)c2[nH]cc(C)c24)Cc2ccccc21 (stereo unspecified) | 0.004 | 7.52 | inactive | 17 mg/kg/day | 0.39 |  |  |  | 
 | Cc1c[nH]c2c1C13CC1CN(C(=O)c1cc4cc(NC(=O)c5cc6ccccc6o5)ccc4[nH]1)C3=CC2=O (stereo unspecified) | 0.05 | 10.70 |  | 0.05 mg/kg/day | 0.3 | 1e-05 | 170% |  | 
 | Cc1c[nH]c2c1C13CC1CN(C(=O)c1cc4ccccc4n1C)C3=CC2=O (stereo unspecified) | 0.003 | 8.00 |  |  |  | 1e-05 |  | 44% | 8 mg/kg/day
Stable | Cc1c[nH]c2c1C13CC1CN=C3C=C2O (stereo unspecified) | 0 | 6.05 | inactive | 10 mg/kg/day | 0.87 |  |  |  | 
 | Cc1c[nH]c2c1C13CC1CN(C(=O)c1cc4cc(NC(N)=O)ccc4[nH]1)C3=CC2=O (stereo unspecified) | 0.047 | 9.22 |  | 0.06 mg/kg/day | 0.89 | 1e-05 | 65% |  | 
 | Cc1c[nH]c2c1C13CC1CN(C(=O)c1ccc[nH]1)C3=CC2=O (stereo unspecified) | 0.01 | 8.70 |  | 1 mg/kg/day | 0.7 |  | 71% |  | 
 | COc1c(O)c2c(c3cc(C(=O)N4CCc5c4c(O)c(OC)c4[nH]c(C(=O)N6C[C@H]7C[C@@]78C6=CC(=O)c6[nH]cc(C)c68)cc54)[nH]c13)CCN2C(N)=O [(+)-CC-1065] | 0.28 | 10.15 |  | 0.1 mg/kg/day | 0.39 |  | 62% |  | 
 | Cc1c[nH]c2c1C13CC1CN(C(=O)c1cc4cc(NC(=O)c5cc6cc(NC(=O)c7ccccc7)ccc6[nH]5)ccc4[nH]1)C3=CC2=O (stereo unspecified) | 0.033 | 11.00 |  | 0.1 mg/kg/day | 0.3 |  | 77% |  | 
 | Cc1c[nH]c2c1C13CC1CN(C(=O)c1cc4cc(NC(=O)c5cc6cc(NC(N)=O)ccc6[nH]5)ccc4[nH]1)C3=CC2=O (stereo unspecified) | 0.075 | 9.52 |  | 0.1 mg/kg/day |  |  | 121% |  | 
 | Cc1c[nH]c2c1C13CC1CN(C(=O)c1cc4cc(NC(=O)c5cc6ccccc6[nH]5)ccc4[nH]1)C3=CC2=O (stereo unspecified) | 0.07 | 11.00 |  | 0.05 mg/kg/day | 0.3 |  | 159% |  | 
 | Cc1c[nH]c2c1C13CC1CN(S(C)(=O)=O)C3=CC2=O (stereo unspecified) | 0 | 7.00 |  | 25 mg/kg/day | 0.82 | 3e-06 | 60% |  | 
 | Cc1c[nH]c2c1C13CC1CN(C(=O)c1cc4ccccc4o1)C3=CC2=O (stereo unspecified) | 0.006 | 10.40 |  |  |  | 1.1e-05 |  | 110% | 0.25 mg/kg/day
 | Cc1c[nH]c2c1C13CC1CN(C(=O)c1ccc4ccccc4n1)C3=CC2=O (stereo unspecified) | 0.001 | 8.00 |  | 6 mg/kg/day | 0.5 | 1.2e-05 | 142% |  | 
 | Cc1c[nH]c2c1C13CC1CN(C(=O)c1ccccc1)C3=CC2=O (stereo unspecified) | < 0.001 | 8.52 |  | 12 mg/kg/day | 0.63 | 9e-06 | 71% |  | 
 | Cc1c[nH]c2c1C13CC1CN(S(=O)(=O)c1ccccc1)C3=CC2=O (stereo unspecified) |  | 6.05 |  |  | 0.58 |  |  |  | 
 | Cc1c[nH]c2c1C13CC1CN(C(=O)c1ccc4ccccc4c1)C3=CC2=O (stereo unspecified) | 0 | 8.15 |  | 6 mg/kg/day | 0.46 |  | 73% |  | 
 | Cc1c[nH]c2c1C13CC1CN(C(=O)c1cc4ccccc4s1)C3=CC2=O (stereo unspecified) | 0.007 | 9.52 |  | 0.8 mg/kg/day | 0.41 | 1.1e-05 | 100% |  | 
 | COc1c(O)ccc2cc(C(=O)N3CC4CC45C3=CC(=O)c3[nH]cc(C)c35)[nH]c12 (stereo unspecified) | 0.037 | 10.00 |  | 0.05 mg/kg/day | 0.63 | 1e-05 | 55% |  | 
 | CCCCCC(=O)N1CC2CC23C1=CC(=O)c1[nH]cc(C)c13 (stereo unspecified) | 0 | 8.52 |  | 2 mg/kg/day | 0.35 | 8e-06 | 100% |  | 
 | Cc1c[nH]c2c1C13CC1CN(C(=O)OC(C)(C)C)C3=CC2=O (stereo unspecified) | 0 | 6.52 |  |  | 0.35 | 5e-06 |  |  | 
 | Cc1c[nH]c2c1C13CC1CN(C(=O)c1cc4ccccc4[nH]1)C3=CC2=O (stereo unspecified) | 0.036 | 9.70 |  | 0.4 mg/kg/day | 0.45 | 1e-05 | 90% |  | 
 | Cc1c[nH]c2c1C13CC1CN(C(=O)c1ccc(NC(=O)c4ccccc4)cc1)C3=CC2=O (stereo unspecified) | 0.011 | 9.30 |  | 0.5 mg/kg/day | 0.42 |  | 83% |  | 
 | CCCCCCCCCC(=O)N1CC2CC23C1=CC(=O)c1[nH]cc(C)c13 (stereo unspecified) | 0 | 7.00 | inactive | 40 mg/kg/day | 0.07 |  |  |  | 
 | COc1ccc2[nH]c(C(=O)N3CC4CC45C3=CC(=O)c3[nH]cc(C)c35)cc2c1 (stereo unspecified) | 0.022 | 11.00 |  | 0.05 mg/kg/day | 0.47 | 1e-05 | 95% |  | 
 | Cc1c[nH]c2c1C13CC1CN(C(=O)c1cc4cc(NC(=O)c5ccccc5)ccc4[nH]1)C3=CC2=O (stereo unspecified) | 0.036 | 10.15 |  | 0.05 mg/kg/day | 0.43 |  | 82% |  | 
 | CCCCCC(=O)Nc1ccc2nc(C(=O)N3CC4CC45C3=CC(=O)c3[nH]cc(C)c35)ccc2c1 (stereo unspecified) |  | 7.00 |  | 21 mg/kg/day | 0.15 |  | 127% |  | 
 | CC(=O)N1CC2CC23C1=CC(=O)c1[nH]cc(C)c13 (stereo unspecified) | 0 | 7.70 |  | 3 mg/kg/day | 0.9 |  | 45% |  | 
 | Cc1c[nH]c2c1C13CC1CN(C(=O)c1ccccn1)C3=CC2=O (stereo unspecified) | 0 | 8.00 |  | 15 mg/kg/day | 0.76 | 1.2e-05 | 69% |  | 
